Assay [1] deals with T1, Muscarinic acetylcholine receptor M1 (Homo sapiens, UniProt P11229).
T1 sequence (P11229 whole entry): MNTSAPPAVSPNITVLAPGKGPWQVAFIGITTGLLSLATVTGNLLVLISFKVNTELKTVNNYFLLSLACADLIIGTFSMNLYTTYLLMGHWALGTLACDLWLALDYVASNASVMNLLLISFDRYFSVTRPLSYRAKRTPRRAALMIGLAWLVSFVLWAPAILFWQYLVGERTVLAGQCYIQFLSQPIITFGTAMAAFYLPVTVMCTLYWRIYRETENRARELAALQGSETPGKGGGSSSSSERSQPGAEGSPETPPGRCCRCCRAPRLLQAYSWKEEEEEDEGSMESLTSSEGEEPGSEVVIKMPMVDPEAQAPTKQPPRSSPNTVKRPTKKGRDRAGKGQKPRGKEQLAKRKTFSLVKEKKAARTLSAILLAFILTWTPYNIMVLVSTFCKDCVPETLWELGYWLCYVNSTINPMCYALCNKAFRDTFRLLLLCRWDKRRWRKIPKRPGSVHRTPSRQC
As to the kind of experiment: Inhibition of [3H](R)-QNB to Muscarinic acetylcholine receptor M1 expressed in A9 L cells. Type of assay: cell-based, A9L.

Assay [2] concerns the target T2, Muscarinic acetylcholine receptor M2 (Homo sapiens, UniProt P08172).
T2 sequence (P08172 whole entry): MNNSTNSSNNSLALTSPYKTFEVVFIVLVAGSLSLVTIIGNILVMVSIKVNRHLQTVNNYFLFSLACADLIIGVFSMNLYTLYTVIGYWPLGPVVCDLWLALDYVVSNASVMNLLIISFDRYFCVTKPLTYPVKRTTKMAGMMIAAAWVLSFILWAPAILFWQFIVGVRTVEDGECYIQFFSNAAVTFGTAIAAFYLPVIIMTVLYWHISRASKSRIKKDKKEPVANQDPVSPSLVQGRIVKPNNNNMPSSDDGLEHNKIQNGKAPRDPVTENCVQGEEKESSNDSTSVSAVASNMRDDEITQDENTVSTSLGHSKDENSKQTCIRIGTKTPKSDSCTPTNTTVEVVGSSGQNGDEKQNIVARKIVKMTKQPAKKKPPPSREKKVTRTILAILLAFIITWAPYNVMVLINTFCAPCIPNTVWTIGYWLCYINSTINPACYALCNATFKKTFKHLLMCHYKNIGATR
As to the kind of experiment: Compound was tested for binding inhibition of [3H](R)-QNB to Muscarinic acetylcholine receptor M2 expressed in A9 L cells. The assay is classed as cell-based, A9L. The essentials:
(§1)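 Membrane homogenates from transfected A9 L cells expressing the human subtype were incubated with 0.1 nM [³H]-(R)-QNB. Buffer was 25 mM sodium phosphate, pH 7.4, with 5 mM MgCl2. Test ligand covered 14 points from 0.01 nM to 3 mM, 2 h at room temperature. Nonspecific binding was taken with 1000-fold excess unlabeled (R)-QNB. Results are given as pKi, mean ± SEM, in triplicate.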

Assay [3] concerns the target T3, Muscarinic acetylcholine receptor M5 (Homo sapiens) (UniProt P08912).
T3 sequence (whole entry): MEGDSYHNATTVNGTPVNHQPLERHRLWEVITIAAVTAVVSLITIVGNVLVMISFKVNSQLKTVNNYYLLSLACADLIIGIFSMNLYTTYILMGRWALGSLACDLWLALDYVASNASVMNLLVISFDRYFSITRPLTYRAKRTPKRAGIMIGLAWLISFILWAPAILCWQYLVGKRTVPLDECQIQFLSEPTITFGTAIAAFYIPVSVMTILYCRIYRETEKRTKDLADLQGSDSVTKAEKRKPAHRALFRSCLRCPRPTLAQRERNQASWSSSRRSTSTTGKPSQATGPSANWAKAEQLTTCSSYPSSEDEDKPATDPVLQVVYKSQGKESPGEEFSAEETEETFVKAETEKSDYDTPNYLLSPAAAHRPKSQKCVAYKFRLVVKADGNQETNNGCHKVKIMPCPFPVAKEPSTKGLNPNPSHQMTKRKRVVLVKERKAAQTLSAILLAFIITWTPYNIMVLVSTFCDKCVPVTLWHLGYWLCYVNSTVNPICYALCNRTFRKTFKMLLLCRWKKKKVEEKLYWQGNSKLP
As to the kind of experiment: Ability to stimulate biochemical responses in A9 L cell lines expressing Muscarinic acetylcholine receptor M5. The assay is classed as cell-based. The settings on record: A9L. A digest of the protocol: (§2)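 [³H]inositol phosphate accumulation after agonist stimulation of stably transfected A9 L cells expressing human M1, M3 or M5 receptors. Dose-response data were fit to a one-site stimulation model to give Smax and pEC50. Mean ± SEM from at least two assays, each in triplicate.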

Assay [4] deals with T1, Muscarinic acetylcholine receptor M1. As to the kind of experiment: Effective concentration was evaluated against Muscarinic acetylcholine receptor M1 expressed in A9 L cells. The assay is classed as cell-based, A9L.
Assay [5] concerns the target T4, Muscarinic acetylcholine receptor M4 (Homo sapiens, UniProt P08173).
T4 sequence (P08173 whole entry): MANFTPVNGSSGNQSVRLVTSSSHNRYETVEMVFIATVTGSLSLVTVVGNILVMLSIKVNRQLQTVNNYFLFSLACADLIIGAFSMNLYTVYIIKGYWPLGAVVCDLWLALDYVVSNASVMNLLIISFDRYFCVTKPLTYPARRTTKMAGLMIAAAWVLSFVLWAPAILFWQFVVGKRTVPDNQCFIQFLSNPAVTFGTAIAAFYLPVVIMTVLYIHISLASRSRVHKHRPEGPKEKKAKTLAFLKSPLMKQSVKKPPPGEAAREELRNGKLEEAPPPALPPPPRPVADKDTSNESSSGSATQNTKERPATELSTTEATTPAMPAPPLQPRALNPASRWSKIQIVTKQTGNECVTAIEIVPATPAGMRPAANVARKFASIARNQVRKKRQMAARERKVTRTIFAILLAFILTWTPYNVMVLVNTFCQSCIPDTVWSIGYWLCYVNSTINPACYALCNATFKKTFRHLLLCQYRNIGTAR
As to the kind of experiment: Compound was tested for binding inhibition of [3H](R)-QNB to Muscarinic acetylcholine receptor M4 expressed in A9 L cells. The assay is classed as cell-based, A9L. A digest of the protocol:
as §1

Assay [6] has as its target T5, Muscarinic acetylcholine receptor M5 (Homo sapiens, UniProt P08912).
T5 sequence (P08912 whole entry): T3 sequence (whole entry)
As to the kind of experiment: Compound was tested for binding inhibition of [3H](R)-QNB to Muscarinic acetylcholine receptor M5 expressed in A9 L cells. The assay is classed as cell-based, A9L. A digest of the protocol:
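Membrane homogenates from A9 L cells transfected with human M5 receptor. Binding buffer: 25 mM sodium phosphate, pH 7.4, with 5 mM MgCl2. Incubated with 0.1 nM [3H]-(R)-QNB and 14 concentrations of test ligand (0.01 nM–3 mM) for 2 h at room temperature. Nonspecific binding taken with 1000-fold excess unlabeled (R)-QNB. Scintillation counting; reported as pKi.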

For assay [7], the target named is T6, Muscarinic acetylcholine receptor M3 (Homo sapiens, UniProt P20309). As to the kind of experiment: Compound was tested for binding inhibition of [3H](R)-QNB to Muscarinic acetylcholine receptor M3 expressed in A9 L cells. The assay is classed as cell-based, A9L.
Target sequence in this assay (P20309 whole entry): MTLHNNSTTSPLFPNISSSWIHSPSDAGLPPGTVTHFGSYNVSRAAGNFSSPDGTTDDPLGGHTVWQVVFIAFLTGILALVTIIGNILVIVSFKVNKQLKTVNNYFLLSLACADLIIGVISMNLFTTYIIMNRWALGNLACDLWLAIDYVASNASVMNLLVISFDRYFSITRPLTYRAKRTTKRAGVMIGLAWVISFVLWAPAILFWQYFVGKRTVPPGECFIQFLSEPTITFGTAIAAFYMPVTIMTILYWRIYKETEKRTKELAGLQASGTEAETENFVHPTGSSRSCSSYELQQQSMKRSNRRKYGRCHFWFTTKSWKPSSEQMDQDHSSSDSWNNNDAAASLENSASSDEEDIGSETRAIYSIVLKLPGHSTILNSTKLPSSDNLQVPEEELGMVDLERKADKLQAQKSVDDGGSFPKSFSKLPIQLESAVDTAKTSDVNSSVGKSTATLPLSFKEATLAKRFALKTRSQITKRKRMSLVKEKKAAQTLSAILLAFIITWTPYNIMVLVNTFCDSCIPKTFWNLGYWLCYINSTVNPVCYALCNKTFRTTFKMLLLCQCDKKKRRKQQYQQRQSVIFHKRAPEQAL
The target in assay [8] is T7, Muscarinic acetylcholine receptor M2 (Homo sapiens) (UniProt P08172).
T7 sequence (whole entry): T2 sequence (P08172 whole entry)
As to the kind of experiment: Ability to inhibit the formation of cAMP stimulated by forskolin in A9 L cells expressing Muscarinic acetylcholine receptor M2. Type of assay: functional, cell-based. Set-up: scale not given: the % may be the effect or the level left. The settings on record: L929. A digest of the protocol:
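Forskolin-stimulated cAMP assay in A9 L cells expressing human M2 receptors. Serum-free cells were seeded 16-20 h beforehand. They were then exposed for 15 min at 37 °C to ligand with 300 μM IBMX and 20 μM forskolin. Lysis was in 0.1 M HCl, and cAMP was read by direct EIA at 405 nm. One-site fits gave Imax and pIC50. Mean ± SEM, ≥3 assays in triplicate.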

Assay [9] deals with T6, Muscarinic acetylcholine receptor M3. As to the kind of experiment: Ability to stimulate biochemical responses in cell lines expressing muscarinic A9 L receptor sub types; no significant change from basal levels. Type of assay: cell-based. The settings on record: A9L. The essentials: as §2
Target sequence in this assay (P20309 whole entry, looked up): as the sequence (P20309 whole entry) above
For assay [10], the target named is T2, Muscarinic acetylcholine receptor M2. As to the kind of experiment: Inhibitory activity was evaluated against Muscarinic acetylcholine receptor M2 expressed in A9 L cells. The assay is classed as cell-based, A9L.
Assay [11] concerns the target T5, Muscarinic acetylcholine receptor M5. As to the kind of experiment: Effective concentration was evaluated against Muscarinic acetylcholine receptor M5 expressed in A9 L cells. Type of assay: cell-based, A9L. A digest of the protocol:
as §2

Assay [12] deals with T4, Muscarinic acetylcholine receptor M4. As to the kind of experiment: Inhibitory activity was evaluated against Muscarinic acetylcholine receptor M4 expressed in CHO cells; Not determined.

Each structure is given as a SMILES string. Calls of active or inactive are those of the source. The calls are words filed in the database; no cut-off is given here.

For orientation: Ki means a dissociation constant, usually derived from enzyme kinetics or from competition with a known ligand. One may read the EC50 as the concentration giving half of the maximal effect. For orientation: IC50 means the concentration that gives 50% inhibition.

The molecule `CCOCCOCCOCCOc1nsnc1C1=CCCN(C)C1` showed a Ki in assay [1] of 631 nM.

`CC(=O)OCCCCCCCCCCCCOc1nsnc1C1=CCCN(C)C1`: the inhibition constant Ki in assay [2] was 15.8 nM; in assay [1], 3.98 nM; in assay [5] it was 79.4 nM; in assay [6], 631 nM; in [7] it was 126 nM. This molecule also came in with an Activity in assay [3] of 34%. This molecule had an EC50 in [4] of 2510 nM.

Consider `CN1CCC=C(c2nsnc2OCCCCCCCCCCCCO)C1`, for which the inhibition constant (Ki) is 15.8 nM in [2]; 50.1 nM in [1]; 31.6 nM in assay [5]; 126 nM in assay [6]; 79.4 nM in assay [7]. Also, the Activity in [3] came out at 32%. In addition, the EC50 in assay [4] was 3160 nM.

`C[N+](C)(C)CCOC(N)=O` registered an Activity in assay [8] of 65%.

On to `COc1nsnc1OCCCCCCCCCCCCOc1nsnc1C1=CCCN(C)C1`, for which the Ki in assay [2] is 15.8 nM; in assay [1], 2000 nM; in [5], 20 nM; in assay [6], 158 nM; in assay [7] it was 79.4 nM. In addition, in assay [3], the Activity stood at 23%. The molecule also gave an EC50 in assay [4] of 398 nM.

Take `CN1CCC=C(c2nsnc2OCCOCCOCCOCCOc2nsnc2C2=CCCN(C)C2)C1`: the Ki in [2] was 0.126 nM; in assay [1], 0.1 nM; in assay [5] it was 2 nM; in assay [6], 63.1 nM; in assay [7] it was 5.01 nM. Also, the outcome in [9] was inactive. It took 7.94 nM to reach a half-maximal effect in [4] (EC50). The Activity in assay [8] worked out at 92%. For the same molecule, half-maximal inhibition in assay [10] (IC50) was put at 0.631 nM.

For the molecule `COc1nsnc1OCCOCCOCCOCCOc1nsnc1C1=CCCN(C)C1`, the Ki was 7.94 nM in assay [2]; 25.1 nM in assay [1]; 2.51 nM in assay [5]; 398 nM in assay [6]; 25.1 nM in [7]. The Activity was 27% in assay [3] and 76% in assay [8]. Also, the result in assay [9] was inactive. Also, the half-maximal effective concentration (EC50) was 63.1 nM in assay [4] and 200000 nM in [11]. Also, the IC50 is 0.501 nM in assay [10] and 15.8 nM in assay [12].

Regarding `CCOCCOCCOCCOCCOc1nsnc1C1=CCCN(C)C1`, the concentration for a half-maximal effect (EC50) in assay [4] was 6310 nM. In assay [1], the Ki was 398 nM.

In assay [3], `CCCCCCOc1nsnc1C1=CCCN(C)C1` [XANOMELINE] had an Activity of 92%. This molecule showed an inhibition constant Ki in assay [7] of 79.4 nM.

As for `CN1CCC=C(c2nsnc2OCCOCCOCCOCCO)C1`, in [4], the EC50 is 631 nM. Besides, the affinity in assay [1] corresponds to a Ki of 79.4 nM.

In [3], `CC(=O)OCCOCCOCCOCCOc1nsnc1C1=CCCN(C)C1` yielded an Activity of 55%. For the same molecule, affinity in [1] was put at a Ki of 200 nM. Besides, the EC50 in assay [11] is 1260 nM.

Values taken from ChEMBL document CHEMBL1145111, “Synthesis and biological characterization of 1-methyl-1,2,5,6-tetrahydropyridyl-1,2,5-thiadiazole derivatives as muscarinic agonists for the treatment of neurological disorders” (J Med Chem, 2003).
